According to ChEMBL document CHEMBL4028872, “Structure-Activity Relationship, Pharmacological Characterization, and Molecular Modeling of Noncompetitive Inhibitors of the Betaine/γ-Aminobutyric Acid Transporter 1 (BGT1)” (J Med Chem, 2017):

How the values were obtained:
Format in all cases: cell-based
GABA transporter 3 = molecular target: T1, GABA transporter 3 (Mus musculus, UniProt P31649); test: Inhibition of mouse GAT2 expressed in HEK293 cells assessed as reduction in [3H]GABA uptake after 3 mins by scintillation counting method
T1 sequence (P31649 whole entry): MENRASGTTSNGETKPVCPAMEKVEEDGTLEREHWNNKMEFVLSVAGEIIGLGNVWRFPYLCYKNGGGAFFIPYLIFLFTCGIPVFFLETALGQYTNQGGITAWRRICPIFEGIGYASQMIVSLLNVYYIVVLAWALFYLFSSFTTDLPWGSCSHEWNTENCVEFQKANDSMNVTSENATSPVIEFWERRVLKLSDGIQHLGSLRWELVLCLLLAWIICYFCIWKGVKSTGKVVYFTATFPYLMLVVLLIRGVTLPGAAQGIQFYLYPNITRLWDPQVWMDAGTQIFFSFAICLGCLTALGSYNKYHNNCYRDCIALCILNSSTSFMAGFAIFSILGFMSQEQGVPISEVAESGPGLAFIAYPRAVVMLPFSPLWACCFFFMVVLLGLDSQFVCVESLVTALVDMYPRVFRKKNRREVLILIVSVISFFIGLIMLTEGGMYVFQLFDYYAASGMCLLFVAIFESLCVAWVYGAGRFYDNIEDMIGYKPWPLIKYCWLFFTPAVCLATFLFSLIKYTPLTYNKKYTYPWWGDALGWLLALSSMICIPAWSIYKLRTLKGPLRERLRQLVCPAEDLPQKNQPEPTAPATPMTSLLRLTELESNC
Outline: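 HEK293 cells stably expressing mouse GAT2 were kept under blasticidin-S (5 µg/mL) selection. Ice-cold washes preceded scintillation counting. IC50 came from a variable-slope sigmoidal fit.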

[1] = molecular target: Sodium- and chloride-dependent GABA transporter 1 (Homo sapiens, UniProt P30531); settings: read-out: IC50
Sequence of Sodium- and chloride-dependent GABA transporter 1 (Homo sapiens, UniProt P30531) (P30531 whole entry): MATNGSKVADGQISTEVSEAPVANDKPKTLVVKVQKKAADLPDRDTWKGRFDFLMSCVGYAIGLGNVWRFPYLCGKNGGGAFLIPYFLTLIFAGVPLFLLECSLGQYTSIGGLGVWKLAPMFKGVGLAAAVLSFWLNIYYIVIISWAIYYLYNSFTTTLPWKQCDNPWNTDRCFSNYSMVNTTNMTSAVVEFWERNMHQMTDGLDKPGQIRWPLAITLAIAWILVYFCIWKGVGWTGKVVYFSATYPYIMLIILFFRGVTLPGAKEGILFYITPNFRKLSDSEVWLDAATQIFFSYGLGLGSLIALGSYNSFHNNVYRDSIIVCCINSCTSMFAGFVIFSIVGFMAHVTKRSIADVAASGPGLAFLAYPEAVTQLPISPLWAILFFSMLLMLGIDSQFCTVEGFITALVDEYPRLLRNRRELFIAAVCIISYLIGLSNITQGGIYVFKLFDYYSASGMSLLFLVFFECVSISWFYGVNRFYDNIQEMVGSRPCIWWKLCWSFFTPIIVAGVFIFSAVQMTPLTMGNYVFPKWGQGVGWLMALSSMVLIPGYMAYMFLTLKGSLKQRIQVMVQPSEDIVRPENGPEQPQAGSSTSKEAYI

GABA transporter 2 = molecular target: T2, GABA transporter 2 (Mus musculus, UniProt P31651); test: Inhibition of mouse BGT1 expressed in HEK293 cells assessed as reduction in [3H]GABA uptake after 3 mins by scintillation counting method; settings: read-out: IC50
T2 sequence (P31651 whole entry): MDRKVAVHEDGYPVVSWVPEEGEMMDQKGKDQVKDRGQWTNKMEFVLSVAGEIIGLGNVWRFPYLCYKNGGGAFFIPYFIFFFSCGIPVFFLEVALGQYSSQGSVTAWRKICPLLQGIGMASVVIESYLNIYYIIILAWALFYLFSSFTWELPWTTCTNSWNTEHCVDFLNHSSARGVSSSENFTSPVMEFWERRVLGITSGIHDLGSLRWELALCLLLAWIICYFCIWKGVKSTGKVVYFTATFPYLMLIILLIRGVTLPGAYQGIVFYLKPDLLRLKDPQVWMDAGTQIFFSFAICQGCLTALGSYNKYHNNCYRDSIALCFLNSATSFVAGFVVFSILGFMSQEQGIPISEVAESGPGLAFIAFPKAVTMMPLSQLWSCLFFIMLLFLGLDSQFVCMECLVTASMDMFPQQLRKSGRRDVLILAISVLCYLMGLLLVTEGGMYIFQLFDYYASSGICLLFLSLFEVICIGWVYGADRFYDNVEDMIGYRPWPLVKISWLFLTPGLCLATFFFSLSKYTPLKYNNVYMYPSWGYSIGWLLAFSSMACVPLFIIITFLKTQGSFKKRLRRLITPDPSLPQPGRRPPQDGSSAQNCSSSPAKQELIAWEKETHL
Outline: (§1)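 HEK293 lines stably expressing a single mouse GAT subtype, kept under blasticidin-S (5 µg/mL) selection. Cells were assayed about 24 h after plating with 30 nM [3H]GABA plus varying compound concentrations for 3 min at 37 °C in HBSS buffered with 20 mM HEPES (1 mM CaCl2, 1 mM MgCl2, pH 7.4). Cells were washed ice-cold and radioactivity counted. IC50 came from sigmoidal variable-slope fits.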

[2] = molecular target: Sodium- and chloride-dependent GABA transporter 1 (Mus musculus, UniProt P31648); test: Inhibition of mouse GAT1 expressed in HEK293 cells assessed as reduction in [3H]GABA uptake after 3 mins by scintillation counting method; outline: as §1

## Clc1ccc(CNC2CCN(Cc3ccccc3)CC2)c(Cl)c1
GABA transporter 3
  IC50: > 400 µM
[1]
  IC50: > 400 µM
GABA transporter 2
  IC50: 112 µM

## COc1cccc(CN2CCC(NC(=O)c3ccncc3)CC2)c1
[2]
  IC50: > 1000 µM
GABA transporter 3
  IC50: > 1000 µM
GABA transporter 2
  IC50: > 1000 µM

## COc1cccc(CN2CCC(NC(=O)c3cccs3)CC2)c1
[2]
  IC50: > 400 µM
GABA transporter 3
  IC50: > 400 µM
GABA transporter 2
  IC50: 390 µM

## O=C(NC1CCN(Cc2ccccc2)CC1)c1cnccc1Cl
[2]
  IC50: > 1000 µM
GABA transporter 3
  IC50: 150 µM
GABA transporter 2
  IC50: 39 µM

## O=C(NC1CCN(Cc2ccccc2)CC1)c1cccs1
[2]
  IC50: > 400 µM
GABA transporter 3
  IC50: > 400 µM
GABA transporter 2
  IC50: 179 µM

## COc1cc(CN2CCC(NC(=O)c3ccc(Cl)cc3Cl)CC2)cc(OC)c1
[2]
  IC50: > 1000 µM
GABA transporter 3
  IC50: 1200 µM
GABA transporter 2
  IC50: 30 µM

## O=C(NC1CCN(Cc2ccc3c(c2)OCO3)CC1)c1ccc(Cl)nc1Cl
[2]
  IC50: > 300 µM
GABA transporter 3
  IC50: > 300 µM
GABA transporter 2
  IC50: 60 µM

## COc1cccc(CN2CCC(NC(=O)c3ccc(Cl)cc3Cl)CC2)c1
[2]
  IC50: > 200 µM
GABA transporter 3
  IC50: > 200 µM
GABA transporter 2
  IC50: 26 µM

## O=C(NC1CCN(Cc2cccc(Cl)c2)CC1)c1ccc(Cl)cc1Cl
[2]
  IC50: > 300 µM
GABA transporter 3
  IC50: > 300 µM
GABA transporter 2
  IC50: > 300 µM

## O=C(O)c1cccc(CN2CCC(NC(=O)c3ccc(Cl)nc3Cl)CC2)c1
[2]
  IC50: > 300 µM
GABA transporter 3
  IC50: > 300 µM
GABA transporter 2
  IC50: > 300 µM

## NC(=O)c1cccc(CN2CCC(NC(=O)c3ccc(Cl)nc3Cl)CC2)c1
[2]
  IC50: > 300 µM
GABA transporter 3
  IC50: > 300 µM
GABA transporter 2
  IC50: > 300 µM

## COc1cccc(CN2CCC(NC(=O)c3cccnc3Cl)CC2)c1
[2]
  IC50: > 1000 µM
GABA transporter 3
  IC50: > 1000 µM
GABA transporter 2
  IC50: 1670 µM

## O=C(OC1CCN(Cc2ccccc2)CC1)c1ccccc1
GABA transporter 3
  IC50: 349 µM
[1]
  IC50: > 1000 µM
GABA transporter 2
  IC50: 106 µM

## O=C(NC1CCN(Cc2ccccc2)CC1)c1cccnc1Cl
[2]
  IC50: > 1000 µM
GABA transporter 3
  IC50: > 1000 µM
GABA transporter 2
  IC50: 1650 µM

## O=C(NC1CCN(Cc2cccc(OCCO)c2)CC1)c1ccc(Cl)nc1Cl
[2]
  IC50: > 300 µM
GABA transporter 3
  IC50: > 300 µM
GABA transporter 2
  IC50: > 300 µM

## O=C(NC1CCN(Cc2ccccc2)CC1)c1ccnc(Cl)c1
[2]
  IC50: > 1000 µM
GABA transporter 3
  IC50: > 1000 µM
GABA transporter 2
  IC50: 300 µM

## O=C(NC1CCN(Cc2ccccc2)CC1)c1ccccc1Cl
[2]
  IC50: > 400 µM
GABA transporter 3
  IC50: > 400 µM
GABA transporter 2
  IC50: 151 µM

## Cc1cc(C)cc(CN2CCC(NC(=O)c3ccc(Cl)cc3Cl)CC2)c1
[2]
  IC50: > 300 µM
GABA transporter 3
  IC50: > 300 µM
GABA transporter 2
  IC50: > 300 µM

## O=C(NC1CCN(Cc2ccc(-c3ccccc3)cc2)CC1)c1ccc(Cl)nc1Cl
[2]
  IC50: > 300 µM
GABA transporter 3
  IC50: > 300 µM
GABA transporter 2
  IC50: > 300 µM

## O=C(NC1CCN(Cc2ccc(OC(F)(F)F)cc2)CC1)c1ccc(Cl)cc1Cl
[2]
  IC50: > 1000 µM
GABA transporter 3
  IC50: > 1000 µM
GABA transporter 2
  IC50: > 1000 µM

## O=C(NC1CCN(Cc2cccc(O)c2)CC1)c1ccc(Cl)nc1Cl
[2]
  IC50: > 300 µM
GABA transporter 3
  IC50: > 300 µM
GABA transporter 2
  IC50: > 300 µM

## O=C(NC1CCN(Cc2cccc([N+](=O)[O-])c2)CC1)c1ccc(Cl)nc1Cl
[2]
  IC50: > 300 µM
GABA transporter 3
  IC50: > 300 µM
GABA transporter 2
  IC50: > 300 µM

## O=C(NC1CCN(Cc2cccc(F)c2)CC1)c1ccc(Cl)cc1Cl
[2]
  IC50: > 1000 µM
GABA transporter 3
  IC50: > 1000 µM
GABA transporter 2
  IC50: 34 µM

## Cc1cccc(CN2CCC(NC(=O)c3ccc(Cl)cc3Cl)CC2)c1
[2]
  IC50: > 300 µM
GABA transporter 3
  IC50: > 300 µM
GABA transporter 2
  IC50: > 300 µM

## O=C(NC1CCN(Cc2cccs2)CC1)c1ccc(Cl)nc1Cl
[2]
  IC50: > 300 µM
GABA transporter 3
  IC50: > 300 µM
GABA transporter 2
  IC50: > 300 µM

## COC(=O)c1cccc(CN2CCC(NC(=O)c3ccc(Cl)nc3Cl)CC2)c1
[2]
  IC50: > 300 µM
GABA transporter 3
  IC50: > 300 µM
GABA transporter 2
  IC50: > 300 µM

## COc1cccc(CN2CCC(NC(=O)c3cccnc3)CC2)c1
[2]
  IC50: > 1000 µM
GABA transporter 3
  IC50: > 1000 µM
GABA transporter 2
  IC50: > 1000 µM

## O=C(NC1CCN(Cc2ccccc2)CC1)c1ccc(Cl)cc1
[2]
  IC50: > 1000 µM
GABA transporter 3
  IC50: 590 µM
GABA transporter 2
  IC50: 77 µM

## O=C(NC1CCN(Cc2cc(Cl)cc(Cl)c2)CC1)c1ccc(Cl)cc1Cl
[2]
  IC50: > 300 µM
GABA transporter 3
  IC50: > 300 µM
GABA transporter 2
  IC50: > 300 µM

## O=C(NC1CCN(Cc2ccccc2)CC1)c1ccncc1
[2]
  IC50: > 1000 µM
GABA transporter 3
  IC50: > 1000 µM
GABA transporter 2
  IC50: 1150 µM

## O=C(NC1CCN(Cc2cccc(OC(F)(F)F)c2)CC1)c1ccc(Cl)cc1Cl
[2]
  IC50: > 1000 µM
GABA transporter 3
  IC50: > 1000 µM
GABA transporter 2
  IC50: 160 µM

## O=C(NC1CCN(Cc2c[nH]c3ccccc23)CC1)c1ccc(Cl)nc1Cl
[2]
  IC50: > 300 µM
GABA transporter 3
  IC50: > 300 µM
GABA transporter 2
  IC50: 58 µM

## COc1cccc(CN2CCC(NC(=O)c3ccc(Cl)nc3)CC2)c1
[2]
  IC50: > 1000 µM
GABA transporter 3
  IC50: 540 µM
GABA transporter 2
  IC50: 115 µM

## O=C(NC1CCN(Cc2ccccc2)CC1)c1cccnc1
[2]
  IC50: > 1000 µM
GABA transporter 3
  IC50: > 1000 µM
GABA transporter 2
  IC50: > 1000 µM

## O=C(OC1CCN(Cc2ccccc2)CC1)c1ccc(Cl)cc1Cl
GABA transporter 3
  IC50: > 1000 µM
[1]
  IC50: > 1000 µM
GABA transporter 2
  IC50: > 1000 µM
